According to ChEMBL document CHEMBL3580615, “Isolation and Characterization of Dammarane-Type Saponins from Gynostemma pentaphyllum and Their Inhibitory Effects on IL-6-Induced STAT3 Activation” (J Nat Prod, 2015):

Test: Cytotoxicity against human Hep3B cells after 48 hrs by MTT assay
Format: cell-based
Conditions: hep 3b2, 48 h
Summary of the method: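 Hep3B cells plated and grown 24 h in 96-well plates, then switched to serum-free medium. Samples added at indicated concentrations for 48 h. Viability read by MTT assay.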

Row | Structure (SMILES) | Activity
1 | CC(C)/C=C/C[C@](C)(O[C@@H]1O[C@H](CO[C@@H]2O[C@@H](C)[C@H](O)[C@@H](O)[C@H]2O)[C@@H](O)[C@H](O)[C@H]1O)[C@H]1CC[C@]2(C)[C@@H]1[C@H](O)C[C@@H]1[C@@]3(C)C[C@@H](O)[C@H](O)C(C)(C)[C@@H]3CC[C@]12C | Non-toxic
2 | CC(C)(/C=C/C[C@](C)(O[C@@H]1O[C@H](CO[C@@H]2O[C@H](CO)[C@@H](O)[C@H](O)[C@H]2O)[C@@H](O)[C@H](O)[C@H]1O)[C@H]1CC[C@]2(C)[C@@H]1[C@H](O)C[C@@H]1[C@@]3(C)C[C@@H](O)[C@H](O)C(C)(C)[C@@H]3CC[C@]12C)OO | Non-toxic
3 | CC(C)/C=C/C[C@](C)(O[C@@H]1O[C@H](CO[C@@H]2O[C@@H](C)[C@H](O)[C@@H](O)[C@H]2O)[C@@H](O)[C@H](O)[C@H]1O)[C@H]1CC[C@]2(C)[C@@H]1[C@H](O)C[C@@H]1[C@@]3(C)C[C@@H](O)[C@H](O[C@@H]4O[C@H](CO)[C@@H](O)[C@H](O)[C@H]4O)C(C)(C)[C@@H]3CC[C@]12C | Non-toxic
4 | CC(C)/C=C/C[C@](C)(O[C@@H]1O[C@H](CO[C@@H]2O[C@@H](C)[C@H](O)[C@@H](O)[C@H]2O)[C@@H](O)[C@H](O)[C@H]1O)[C@H]1CC[C@]2(C)[C@@H]1[C@H](O)C[C@@H]1[C@@]3(C)C[C@@H](O)[C@H](O[C@@H]4O[C@H](CO)[C@@H](O)[C@H](O)[C@H]4O[C@@H]4O[C@H](CO)[C@@H](O)[C@H](O)[C@H]4O)C(C)(C)[C@@H]3CC[C@]12C | Non-toxic
5 | CC(C)/C=C/C[C@](C)(O[C@@H]1O[C@H](CO[C@@H]2O[C@@H](C)[C@H](O)[C@@H](O)[C@H]2O)[C@@H](O)[C@H](O)[C@H]1O)[C@H]1CC[C@]2(C)[C@@H]1[C@H](O)C[C@@H]1[C@@]3(C)CC[C@H](O[C@@H]4O[C@H](CO)[C@@H](O)[C@H](O)[C@H]4O[C@@H]4O[C@H](CO)[C@@H](O)[C@H](O)[C@H]4O)C(C)(C)[C@@H]3CC[C@]12C | Non-toxic
6 | CC(C)(/C=C/C[C@](C)(O[C@@H]1O[C@H](CO)[C@@H](O)[C@H](O)[C@H]1O)[C@H]1CC[C@]2(C)[C@@H]1[C@H](O)C[C@@H]1[C@@]3(C)C[C@@H](O)[C@H](O[C@@H]4O[C@H](CO)[C@@H](O)[C@H](O)[C@H]4O[C@@H]4O[C@H](CO)[C@@H](O)[C@H](O)[C@H]4O)C(C)(C)[C@@H]3CC[C@]12C)OO | Non-toxic
7 | C[C@@H]1O[C@@H](OC[C@H]2O[C@@H](O[C@@](C)(C/C=C/C(C)(C)O)[C@H]3CC[C@]4(C)[C@@H]3[C@H](O)C[C@@H]3[C@@]5(C)C[C@@H](O)[C@H](O[C@@H]6O[C@H](CO)[C@@H](O)[C@H](O)[C@H]6O)C(C)(C)[C@@H]5CC[C@]34C)[C@H](O)[C@@H](O)[C@@H]2O)[C@H](O)[C@H](O)[C@H]1O | Non-toxic
8 | C[C@@H]1O[C@@H](OC[C@H]2O[C@@H](O[C@@](C)(C/C=C/C(C)(C)OO)[C@H]3CC[C@]4(C)[C@@H]3[C@H](O)C[C@@H]3[C@@]5(C)C[C@@H](O)[C@H](O[C@@H]6O[C@H](CO)[C@@H](O)[C@H](O)[C@H]6O[C@@H]6O[C@H](CO)[C@@H](O)[C@H](O)[C@H]6O)C(C)(C)[C@@H]5CC[C@]34C)[C@H](O)[C@@H](O)[C@@H]2O)[C@H](O)[C@H](O)[C@H]1O | Non-toxic
9 | C=C(C)C(=O)CC[C@](C)(O[C@@H]1O[C@H](CO[C@@H]2O[C@@H](C)[C@H](O)[C@@H](O)[C@H]2O)[C@@H](O)[C@H](O)[C@H]1O)[C@H]1CC[C@]2(C)[C@@H]1[C@H](O)C[C@@H]1[C@@]3(C)C[C@@H](O)[C@H](O)C(C)(C)[C@@H]3CC[C@]12C | Non-toxic
10 | C=C(C)C(=O)CC[C@](C)(O[C@@H]1O[C@H](CO[C@@H]2O[C@H](CO)[C@@H](O)[C@H](O)[C@H]2O)[C@@H](O)[C@H](O)[C@H]1O)[C@H]1CC[C@]2(C)[C@@H]1[C@H](O)C[C@@H]1[C@@]3(C)C[C@@H](O)[C@H](O)C(C)(C)[C@@H]3CC[C@]12C | Non-toxic
11 | C=C(C)C(=O)CC[C@](C)(O[C@@H]1O[C@H](CO[C@@H]2O[C@@H](C)[C@H](O)[C@@H](O)[C@H]2O)[C@@H](O)[C@H](O)[C@H]1O)[C@H]1CC[C@]2(C)[C@@H]1[C@H](O)C[C@@H]1[C@@]3(C)C[C@@H](O)[C@H](O[C@@H]4O[C@H](CO)[C@@H](O)[C@H](O)[C@H]4O[C@@H]4O[C@H](CO)[C@@H](O)[C@H](O)[C@H]4O)C(C)(C)[C@@H]3CC[C@]12C | Non-toxic
